Data on 9 compounds can be found in PubChem BioAssay AID602219 (Southern Research Specialized Biocontainment Screening …, 2012).

Inconclusive results are not listed. Calls of active or inactive are those of the source.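 Rule for the calls: active = inhibition of 30% or more at any tested concentration; inactive = the rest, inconclusive results apart.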

This experiment concerns the target M1-family alanyl aminopeptidase (Plasmodium falciparum 3D7). Put plainly: malaria M1 alanyl aminopeptidase inhibitors – biochemical, QFRET, H-Leu-NHMec substrate, set 2, selectivity assay for PfM18AAP inhibitor project, dose response (AID 602219). Particulars: recombinant PfM1AAP, H-Leu-NHMec fluorogenic cleavage; for inhibition: at 100 µM (top of the series). Put shortly: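 Technique: fluorescence, Ex 370 nm / Em 460 nm. Assay system: purified recombinant Plasmodium falciparum M1 alanyl aminopeptidase (rPfM1AAP). Amount: enzyme at 5 µg/mL final. Replication: triplicate. Times: enzyme reaction 90 min at room temperature. Buffer or medium: Tris-HCl pH 7.5, CoCl2, 2% DMSO. Benchmarks: full-reaction wells versus no-enzyme background wells for normalization.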

Turning to `Oc1ccc(-c2csc(NC3CCCC3)n2)cc1O`, the IC50 is 63 µM.
With `CN1CCN(CCc2ccc(O)c(O)c2)CC1`, the inhibition result was “inactive”.
Consider `Oc1ccc(CCNc2ccnc3ccccc23)cc1O`, for which the concentration for half-maximal inhibition (IC50) is 46.4 µM.
In the case of `COc1ccc(CCNC(c2ccccc2)c2ccccc2)cc1OC`, the inhibition entry is “inactive”.
For the compound `Oc1ccc(-c2csc(Nc3ncccn3)n2)cc1O`, the IC50 was 25.9 µM.
On to `CN1CCN(CCCc2ccc(O)c(O)c2)CC1`, for which the inhibition entry was “inactive”.
On the same count and under the same terms, the value for `COc1ccc(CCCN2CCN(C)CC2)cc1OC` was “inactive”.
In the case of `CN1CCN(c2nc(-c3ccc(O)c(O)c3)cs2)CC1`, the IC50 was 70.1 µM.
Same read-out and setting: as for `Oc1ccc(CCNc2c3ccccc3nc3ccccc23)cc1O`, the figure is 29.8 µM.

The IC50 is the concentration that inhibits the measured activity by half.
